ChEMBL document CHEMBL1126564, “Synthesis and antimicrobial evaluation of a series of 7-[3-amino (or aminomethyl)-4-aryl (or cyclopropyl)-1-pyrrolidinyl]-4-quinolone- and -1,8-naphthyridone-3-carboxylic acids” (1993)
Converted amounts (≈) assume the structure as drawn.

How the values were obtained:
Type in all cases: functional
Staphylococcus aureus [1] = assay: Minimum inhibitory concentration against Staphylococcus aureus UC-76; conditions: Staphylococcus aureus; read-out: MIC
In short: (§1)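 Standard microdilution method against a panel of five Gram-negative and five Gram-positive bacterial strains. The MIC (µg/mL) was recorded for each strain.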

Streptococcus pyogenes = assay: Minimum inhibitory concentration against Streptococcus pyogenes C-203; conditions: Streptococcus pyogenes; read-out: MIC; in short: as §1
Klebsiella pneumoniae = assay: Minimum inhibitory concentration against Klebsiella pneumoniae MGH-2; conditions: Klebsiella pneumoniae; read-out: MIC; in short: as §1
Staphylococcus aureus [2] = assay: Minimum inhibitory concentration against Staphylococcus aureus H-228; conditions: Staphylococcus aureus; read-out: MIC; in short: as §1
Enterobacter cloacae = assay: Minimum inhibitory concentration against […] MA-2646; conditions: Enterobacter cloacae; read-out: MIC; in short: as §1
Enterococcus faecalis = assay: Minimum inhibitory concentration against […] MGH-2; conditions: Enterococcus faecalis; read-out: MIC; in short: as §1
Streptococcus pneumoniae = assay: Minimum inhibitory concentration against Streptococcus pneumoniae SV-1; conditions: Streptococcus pneumoniae; read-out: MIC; in short: as §1
Providencia rettgeri = assay: Minimum inhibitory concentration against Providencia rettgeri M-1771; conditions: Providencia rettgeri; read-out: MIC; in short: as §1
Escherichia coli = assay: Minimum inhibitory concentration against Escherichia coli Vogel; conditions: Escherichia coli; read-out: MIC; in short: as §1
Pseudomonas aeruginosa = assay: Minimum inhibitory concentration against Pseudomonas aeruginosa UI-18; conditions: Pseudomonas aeruginosa; read-out: MIC; in short: as §1

SMILES	MIC (Staphylococcus aureus [1]) [µg/mL]	MIC (Streptococcus pyogenes) [µg/mL]	MIC (Klebsiella pneumoniae) [µg/mL]	MIC (Staphylococcus aureus [2]) [µg/mL]	MIC (Enterobacter cloacae) [µg/mL]	MIC (Enterococcus faecalis) [µg/mL]	MIC (Streptococcus pneumoniae) [µg/mL]	MIC (Providencia rettgeri) [µg/mL]	MIC (Escherichia coli) [µg/mL]	MIC (Pseudomonas aeruginosa) [µg/mL]
Nc1c(F)c(N2CC(N)C(c3ccc(F)cc3)C2)c(F)c2c1c(=O)c(C(=O)O)cn2C1CC1 (trans isomer)	0.013 (≈ 0.0284 µM)	0.1 (≈ 0.218 µM)	0.1 (≈ 0.218 µM)	0.025 (≈ 0.0545 µM)	0.1 (≈ 0.218 µM)	0.1 (≈ 0.218 µM)	0.1 (≈ 0.218 µM)	0.2 (≈ 0.436 µM)	0.1 (≈ 0.218 µM)	1.6 (≈ 3.49 µM)
NC1CN(c2c(F)cc3c(=O)c(C(=O)O)cn(C4CC4)c3c2F)CC1c1ccc(Cl)c(Cl)c1 (trans isomer)	0.013 (≈ 0.0263 µM)	0.1 (≈ 0.202 µM)	0.2 (≈ 0.405 µM)	0.05 (≈ 0.101 µM)	0.2 (≈ 0.405 µM)	0.1 (≈ 0.202 µM)	0.1 (≈ 0.202 µM)	0.2 (≈ 0.405 µM)	0.1 (≈ 0.202 µM)	1.6 (≈ 3.24 µM)
NCC1CN(c2c(F)c(N)c3c(=O)c(C(=O)O)cn(C4CC4)c3c2F)CC1c1ccc(N)cc1 (trans isomer)	0.006 (≈ 0.0128 µM)	0.025 (≈ 0.0532 µM)	0.2 (≈ 0.426 µM)	0.025 (≈ 0.0532 µM)	0.1 (≈ 0.213 µM)	0.025 (≈ 0.0532 µM)	0.013 (≈ 0.0277 µM)	0.2 (≈ 0.426 µM)	0.1 (≈ 0.213 µM)	0.8 (≈ 1.7 µM)
Nc1c(F)c(N2CC(N)C(c3ccc(O)cc3)C2)c(F)c2c1c(=O)c(C(=O)O)cn2C1CC1 (trans isomer)	0.013 (≈ 0.0285 µM)	0.1 (≈ 0.219 µM)	0.05 (≈ 0.11 µM)	0.05 (≈ 0.11 µM)	0.05 (≈ 0.11 µM)	0.05 (≈ 0.11 µM)	0.05 (≈ 0.11 µM)	0.1 (≈ 0.219 µM)	0.05 (≈ 0.11 µM)	0.8 (≈ 1.75 µM)
CCOC(=O)C1CC1C1CN(c2cc3c(cc2F)c(=O)c(C(=O)O)cn3C2CC2)CC1N (trans isomer)	0.2 (≈ 0.451 µM)	0.8 (≈ 1.8 µM)	0.4 (≈ 0.902 µM)	1.6 (≈ 3.61 µM)	0.2 (≈ 0.451 µM)	0.8 (≈ 1.8 µM)	0.8 (≈ 1.8 µM)	0.8 (≈ 1.8 µM)	0.2 (≈ 0.451 µM)	3.1 (≈ 6.99 µM)
COC(=O)c1ccc(C2CN(c3nc4c(cc3F)c(=O)c(C(=O)O)cn4C3CC3)CC2N)cc1 (trans isomer)	0.1 (≈ 0.214 µM)	0.8 (≈ 1.72 µM)	0.4 (≈ 0.858 µM)	0.2 (≈ 0.429 µM)	0.4 (≈ 0.858 µM)	0.4 (≈ 0.858 µM)	0.8 (≈ 1.72 µM)	0.8 (≈ 1.72 µM)	0.4 (≈ 0.858 µM)	3.1 (≈ 6.65 µM)
NCc1cccc(C2CN(c3nc4c(cc3F)c(=O)c(C(=O)O)cn4C3CC3)CC2CN)c1 (trans isomer)	0.8 (≈ 1.77 µM)	0.2 (≈ 0.443 µM)	3.1 (≈ 6.87 µM)	3.1 (≈ 6.87 µM)	3.1 (≈ 6.87 µM)	1.6 (≈ 3.54 µM)	0.8 (≈ 1.77 µM)	6.3 (≈ 14 µM)	3.1 (≈ 6.87 µM)	12.5 (≈ 27.7 µM)
NCC1CN(c2c(F)c(N)c3c(=O)c(C(=O)O)cn(C4CC4)c3c2F)CC1c1ccccc1 (trans isomer)	0.003 (≈ 0.0066 µM)	0.006 (≈ 0.0132 µM)	0.05 (≈ 0.11 µM)	0.006 (≈ 0.0132 µM)	0.05 (≈ 0.11 µM)	0.013 (≈ 0.0286 µM)	0.003 (≈ 0.0066 µM)	0.1 (≈ 0.22 µM)	0.025 (≈ 0.055 µM)	0.8 (≈ 1.76 µM)
CC(C)c1ccc(C2CN(c3nc4c(cc3F)c(=O)c(C(=O)O)cn4C3CC3)CC2N)cc1 (trans isomer)	0.1 (≈ 0.222 µM)	0.4 (≈ 0.888 µM)	0.8 (≈ 1.78 µM)	0.2 (≈ 0.444 µM)	0.8 (≈ 1.78 µM)	0.4 (≈ 0.888 µM)	0.4 (≈ 0.888 µM)	1.6 (≈ 3.55 µM)	0.4 (≈ 0.888 µM)	6.3 (≈ 14 µM)
NC1CN(c2nc3c(cc2F)c(=O)c(C(=O)O)cn3C2CC2)CC1c1ccc(Cl)c(Cl)c1 (trans isomer)	0.05 (≈ 0.105 µM)	0.4 (≈ 0.838 µM)	0.4 (≈ 0.838 µM)	0.1 (≈ 0.21 µM)	0.4 (≈ 0.838 µM)	0.2 (≈ 0.419 µM)	0.2 (≈ 0.419 µM)	0.8 (≈ 1.68 µM)	0.4 (≈ 0.838 µM)	3.1 (≈ 6.49 µM)
COc1ccccc1C1CN(c2c(F)cc3c(=O)c(C(=O)O)cn(C4CC4)c3c2F)CC1N (trans isomer)	0.025 (≈ 0.0549 µM)	0.1 (≈ 0.22 µM)	0.4 (≈ 0.878 µM)	0.05 (≈ 0.11 µM)	0.4 (≈ 0.878 µM)	0.1 (≈ 0.22 µM)	0.1 (≈ 0.22 µM)	0.8 (≈ 1.76 µM)	0.2 (≈ 0.439 µM)	3.1 (≈ 6.81 µM)
NCc1cccc(C2CN(c3c(F)cc4c(=O)c(C(=O)O)cn(C5CC5)c4c3F)CC2CN)c1 (trans isomer)	0.2 (≈ 0.427 µM)	0.1 (≈ 0.213 µM)	1.6 (≈ 3.42 µM)	1.6 (≈ 3.42 µM)	1.6 (≈ 3.42 µM)	0.8 (≈ 1.71 µM)	0.2 (≈ 0.427 µM)	3.1 (≈ 6.62 µM)	1.6 (≈ 3.42 µM)	6.3 (≈ 13.4 µM)
COc1ccc(C2CN(c3nc4c(cc3F)c(=O)c(C(=O)O)cn4C3CC3)CC2N)cc1 (trans isomer)	0.05 (≈ 0.114 µM)	0.1 (≈ 0.228 µM)	0.2 (≈ 0.456 µM)	0.1 (≈ 0.228 µM)	0.1 (≈ 0.228 µM)	0.2 (≈ 0.456 µM)	0.1 (≈ 0.228 µM)	0.4 (≈ 0.912 µM)	0.1 (≈ 0.228 µM)	1.6 (≈ 3.65 µM)
CN(C)c1ccc(C2CN(c3nc4c(cc3F)c(=O)c(C(=O)O)cn4C3CC3)CC2N)cc1 (trans isomer)	0.025 (≈ 0.0554 µM)	0.2 (≈ 0.443 µM)	0.4 (≈ 0.886 µM)	0.05 (≈ 0.111 µM)	0.2 (≈ 0.443 µM)	0.2 (≈ 0.443 µM)	0.2 (≈ 0.443 µM)	0.4 (≈ 0.886 µM)	0.2 (≈ 0.443 µM)	3.1 (≈ 6.87 µM)
